In paper PMC6605687 (The Journal of General Physiology, 2019):
Residue numbers refer to the chain shown, from its start. “Also recorded” adds a separate entry of the source. Where two headings read alike, the source gives them in different places.

Key:
Assay type in all cases: cell-based
[1] = molecular target: T1, rat P2X2 receptor (rP2X2R) WT (Rattus norvegicus, UniProt P49653); conditions: for Apparent affinity / potency (in words) / Efficacy (in words) / Macroscopic currents elicited (in words): WT P2X2Rs; for Apparent affinity / potency (in words) / Efficacy (in words): compared with ATP; for Macroscopic currents elicited (in words): concentrations of up to 1 mM; for Imax agonist/Imax ATP (%): maximal current compared to that elicited by 1 mM of ATP, same cell; for Fold increase in EC50 (reduced apparent affinity) compared with ATP: agonist versus ATP; for Reduction in efficacy: relative to ATP
T1 sequence (P49653 1-472): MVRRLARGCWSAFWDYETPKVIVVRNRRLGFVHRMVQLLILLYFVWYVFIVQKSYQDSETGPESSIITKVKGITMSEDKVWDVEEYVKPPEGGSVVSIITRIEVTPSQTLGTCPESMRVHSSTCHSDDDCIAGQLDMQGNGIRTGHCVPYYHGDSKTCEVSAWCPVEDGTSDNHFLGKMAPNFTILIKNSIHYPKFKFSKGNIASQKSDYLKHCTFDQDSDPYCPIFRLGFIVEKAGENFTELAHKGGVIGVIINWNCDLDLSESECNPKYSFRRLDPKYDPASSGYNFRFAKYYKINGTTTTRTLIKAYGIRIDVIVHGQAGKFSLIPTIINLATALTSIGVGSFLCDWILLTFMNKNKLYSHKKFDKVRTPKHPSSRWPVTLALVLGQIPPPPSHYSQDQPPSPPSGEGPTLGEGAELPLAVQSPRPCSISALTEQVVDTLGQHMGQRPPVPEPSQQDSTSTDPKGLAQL
How it was run: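 Collagenase-digested Xenopus oocytes were injected with WT rP2X2 mRNA (30 ng) and kept in L-15 at 18°C. Two-electrode voltage clamp was done 1–2 days later at −40 mV in ND96 (pH 7.4). Agonists were freshly dissolved in ND96 at pH 7.4. Responses were normalised to 1 mM ATP current in the same cell, and Hill fits gave EC50 and nH. Relative efficacy is the agonist maximal current versus 1 mM ATP. Results are mean ± SEM, compared by one-way ANOVA with Dunnett's test.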

rP2X2 Ile185Vah = molecular target: T2, rP2X2 Ile185Vah (Rattus norvegicus, UniProt P49653); assay: Two-electrode voltage clamp, oocytes expressing rP2X2 Ile185Vah; conditions: Ile185Vah, mean ± SEM
T2 sequence (P49653 1-472): T1 sequence (P49653 1-472)
How it was run: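 The backbone ester was introduced by nonsense suppression. TAG-mutant rP2X2 mRNA was co-injected into Xenopus oocytes with tRNA enzymatically aminoacylated with 2-hydroxyisovaleric acid. Uncharged tRNA co-injection served as the negative control. After incubation at 18°C, two-electrode voltage clamp was done at −40 mV in ND96 (pH 7.4). ATP concentration-response data were normalised and Hill-fitted for EC50 and nH, given as mean ± SEM.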

rP2X2 Thr184Val = molecular target: T3, rP2X2 Thr184Val (Rattus norvegicus, UniProt P49653, T184V); assay: Two-electrode voltage clamp, oocytes expressing rP2X2 Thr184Val
T3 sequence (P49653 1-472 T184V): T1 sequence (P49653 1-472) with T184V
How it was run: (§1)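 Mutations were made by site-directed mutagenesis. Xenopus oocytes were injected with rP2X2 mRNA and incubated in L-15 at 18°C. Two-electrode voltage clamp was done 1–2 days later at −40 mV under ND96 perfusion (pH 7.4). ATP concentration-response currents were normalised and fitted to a one-component Hill equation for EC50 and Hill coefficient. Results are mean ± SEM, tested by one-way ANOVA with Dunnett's test against WT.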

rP2X2 Thr184Ser = molecular target: T4, rP2X2 Thr184Ser (Rattus norvegicus, UniProt P49653, T184S); assay: Two-electrode voltage clamp, oocytes expressing rP2X2 Thr184Ser
T4 sequence (P49653 1-472 T184S): T1 sequence (P49653 1-472) with T184S
How it was run: as §1

rP2X2 Ile185Val = molecular target: T5, rP2X2 Ile185Val (Rattus norvegicus, UniProt P49653, I185V); assay: Two-electrode voltage clamp, oocytes expressing rP2X2 Ile185Val
T5 sequence (P49653 1-472 I185V): T1 sequence (P49653 1-472) with I185V
How it was run: as §1

rP2X2 Val70Vah = molecular target: T6, rP2X2 Val70Vah (Rattus norvegicus, UniProt P49653); assay: Two-electrode voltage clamp, oocytes expressing rP2X2 Val70Vah
T6 sequence (P49653 1-472): T1 sequence (P49653 1-472)

rP2X2-3T receptors = molecular target: T7, rP2X2-3T receptors (Rattus norvegicus, UniProt P49653, C348T/C430T/C9T); assay: Single channel outside-out patch-clamp recordings, HEK-293 cells; conditions: agonist 1 µM, mean ± SEM
T7 sequence (P49653 1-472 C9T/C348T/C430T): T1 sequence (P49653 1-472) with C9T, C348T, C430T
How it was run: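 HEK-293 cells were co-transfected by calcium phosphate with rP2X2-3T DNA plus GFP DNA to mark transfected cells, then recorded within 24 h. Outside-out patches were held at −120 mV. Pipette contained 147 NaF, 10 EGTA and 10 HEPES (mM, pH 7.3). Agonist at 1, 10 or 100 µM in extracellular saline (pH 7.3) was applied by fast perfusion for 10 s per 12-s sweep, at 1-min intervals. Amplitudes came from Gaussian fits to all-points histograms, with 2–5 sweeps averaged per patch.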

[2] = WT rP2X2R, Xenopus oocytes, −40 mV, mean ± SEM

| Structure (SMILES) | EC50 [1] [µM] | Imax agonist/Imax ATP (%) ([1]; WT rP2X2R) | nH (Hill coefficient) ([1]; WT rP2X2R, mean ± SEM) | Fold increase in EC50 (reduced apparent affinity) compared with ATP ([1]; WT rP2X2R) | Apparent affinity / potency (in words) [1] | Efficacy (in words) [1] | other results |
| --- | --- | --- | --- | --- | --- | --- | --- |
| Nc1ncnc2c1ncn2[C@H]1CC[C@@H](COP(=O)(O)OP(=O)(O)OP(=O)(O)O)O1 [C2′-C3′-ddATP, 2′,3′-dideoxyadenosine-5′-triphosphate] | – | – | – | – | even less potent agonist; also recorded: further decreased apparent affinity and efficacy | – | – |
| Nc1ncnc2c1ncn2[C@@H]1O[C@H](COP(=O)(O)OP(=O)(O)OP(=O)(O)O)[C@@H](O)[C@@H]1O [Ara-ATP, Ara-adenosine 5′-triphosphate] | – | – | – | – | lower apparent affinity than ATP | greatly reduced efficacy | EC50 [1, 2]: > 100 µM |
| Nc1ncnc2c1ncn2[C@@H](CO)O[C@@H](CO)COP(=O)(O)OP(=O)(O)OP(=O)(O)O [UNA-ATP, unlocked nucleic acid–ATP] | – | – | – | – | – | – | Macroscopic currents elicited (in words) [1]: failed to elicit macroscopic currents; also recorded: does not elicit macroscopic current responses; also recorded: did not act as an agonist |
| O=P(O)(O)OP(=O)(O)OP(=O)(O)OC[C@H]1O[C@@H](n2cnc3c(O)ncnc32)[C@H](O)[C@@H]1O [ITP, Inosine 5′-triphosphate] | – | – | – | – | – | – | Macroscopic currents elicited (in words) [1]: failed to evoke any currents |
| Nc1ncnc2c1ncn2[C@@H]1O[C@@]2(COP(=O)(O)OP(=O)(O)OP(=O)(O)O)CO[C@@H]1[C@@H]2O [LNA-ATP, locked nucleic acid–ATP] | – | 66 ± 1 | 1.8 ± 0.1 | – | apparent affinity indistinguishable from ATP; also recorded: ATP-like apparent affinity | significantly reduced efficacy; also recorded: only a minor decrease in efficacy | SDopen (SD of the open state amplitude) (rP2X2-3T receptors): 1.03 ± 0.1; Unitary current (rP2X2-3T receptors; outside-out patch, −120 mV): −3.58 ± 0.4 pA; EC50 [1, 2]: 27 ± 1 µM |

Now from value to compound, other results behind:

| EC50 [1] [µM] | Imax agonist/Imax ATP (%) ([1]; WT rP2X2R) | nH (Hill coefficient) ([1]; WT rP2X2R, mean ± SEM) | Fold increase in EC50 (reduced apparent affinity) compared with ATP ([1]; WT rP2X2R) | Structure (SMILES) | Apparent affinity / potency (in words) [1] | Efficacy (in words) [1] | other results |
| --- | --- | --- | --- | --- | --- | --- | --- |
| > 300 | – | – | – | Nc1ncnc2c1ncn2[C@H]1C[C@H](O)[C@@H](COP(=O)(O)OP(=O)(O)OP(=O)(O)O)O1 [C2′-dATP, 2′-deoxyadenosine-5′-triphosphate] | – | – | – |
| 370 ± 30 | 105 ± 4 | – | – | Nc1ccn([C@@H]2O[C@H](COP(=O)(O)OP(=O)(O)OP(=O)(O)O)[C@@H](O)[C@H]2O)c(=O)n1 [CTP, Cytidine 5′-triphosphate] | – | did not alter efficacy; also recorded: ATP-like efficacy | EC50 (rP2X2 Ile185Vah): 1100 µM; EC50 (rP2X2 Thr184Val): 11700 µM; Fold increase in EC50 (reduction in sensitivity), Thr184Val versus WT (rP2X2 Thr184Val; Thr184Val compared with WT): ~30 fold; EC50 (rP2X2 Thr184Ser): 156 ± 30 µM; EC50 (rP2X2 Ile185Val): 144 ± 30 µM; nH (Hill coefficient) (rP2X2 Val70Vah; Val70Vah): 2.6 ± 0.1; Fold increase in EC50, Val70Vah versus WT (rP2X2 Val70Vah; Val70Vah compared with WT): fivefold; EC50 (rP2X2 Val70Vah; Val70Vah, mean ± SEM): 2000 µM |
| 52 ± 6 | 60 ± 2 | 2.1 ± 0.1 | twofold | Nc1ncnc2c1ncn2[C@@H]1O[C@H](COP(=O)(O)OP(=O)(O)OP(=O)(O)O)[C@@H](O)[C@H]1F [C2′-F-dATP, 2′-fluoro-2′-deoxyadenosine-5′-triphosphate] | – | – | Reduction in efficacy ([1]; WT rP2X2R): ~40% |
| 83 ± 4 | 67 ± 2 | 2.6 ± 0.1 | threefold | Nc1ncnc2c1ncn2[C@@H]1O[C@H](COP(=O)(O)OP(=O)(O)OP(=O)(O)O)C[C@H]1O [C3′-dATP, 3′-deoxyadenosine-5′-triphosphate] | – | – | Reduction in efficacy ([1]; WT rP2X2R): ~30% |
| 12000 | – | – | 400 fold | O=c1ccn([C@@H]2O[C@H](COP(=O)(O)OP(=O)(O)OP(=O)(O)O)[C@@H](O)[C@H]2O)c(=O)[nH]1 [UTP, uridine 5′-triphosphate] | – | significantly reduced efficacy | – |
